Rows were chosen to be rich in hits. Some 3.5% of all compounds tested hit in one or more screens of this group.
SIAE primary = human SIAE inhibition, primary screen | Q9HAT2 | SIAE FP-Rh probe binding, fluorescence polarization | inhibition, % at 9.66 µM | actives 0.69% (n = 370,000) | AID 1053197;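 active means inhibition above a cutoff: mean of compounds within the control limits plus 3 SD of those, cut at about 17% in these data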;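 further: 0% = plate median of compound wells and 100% = probe without SIAE protein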
rCAG RNA binder = binds r(CAG) RNA repeats; r(CAG) RNA repeat, TO-PRO-1 dye displacement fluorescence; inhibition, % at 3 µM; actives 1.3% (n = 370,000); AID 651821;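 active means inhibition above the plate cutoff, the mean of all test compounds on that plate plus 3 SD, cut at about 35% in these data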;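 further: 0% = DMSO alone and 100% = 100 µM mitoxantrone as full dye displacement; higher means more dye released from RNA so lower well fluorescence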
HTRA1 inh = HTRA1 (human) protease inhibition. actives 0.5% (n = 340,000). AID 504803. Q92743. recombinant HTRA1, FP-rhodamine activity-based probe, fluorescence polarization. inhibition, % at 5.96 µM; in the data active means inhibition above about 36%;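 further: 0% = enzyme with DMSO and 100% = wells lacking enzyme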
TCR CD3 inh = inhibitors of human TCR-CD3 interaction | actives 0.37% (n = 360,000) | TAMRA-labeled TCR probe fluorescence, biochemical | inhibition, % at 9.4 µM; in the data active means inhibition above about 19%;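 further: recombinant mutant TCR 2C K166C tagged with TAMRA read by polarization; 0% = receptor in buffer alone and 100% = receptor with positive control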
PRMT1 FP inh = inhibitors of human PRMT1; Q99873; recombinant PRMT1, activity-based probe fluorescence polarization; inhibition, % at 2.79 µM; actives 1.3% (n = 370,000); AID 652257;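 active means inhibition above about 21% made by adding two undisclosed values, limit read from the data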
Target sequence (Q99873 whole entry, looked up): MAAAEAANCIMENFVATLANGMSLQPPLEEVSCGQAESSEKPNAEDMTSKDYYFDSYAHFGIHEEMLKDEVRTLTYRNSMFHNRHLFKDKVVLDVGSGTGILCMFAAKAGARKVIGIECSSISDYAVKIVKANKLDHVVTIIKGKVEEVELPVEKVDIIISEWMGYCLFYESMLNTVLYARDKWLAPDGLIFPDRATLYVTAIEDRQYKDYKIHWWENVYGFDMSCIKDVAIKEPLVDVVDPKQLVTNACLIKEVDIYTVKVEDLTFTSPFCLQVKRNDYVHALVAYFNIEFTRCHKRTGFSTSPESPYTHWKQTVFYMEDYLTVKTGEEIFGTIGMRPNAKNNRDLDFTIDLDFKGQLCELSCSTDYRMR
ABHD4 inh = inhibits mouse alpha/beta hydrolase domain 4; inhibition, % at 8.92 µM; purified mABHD4, FP-Rh probe fluorescence polarization; actives 0.54% (n = 370,000);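 active means inhibition exceeding the mean over every tested compound plus 3 SD, cut at about 30% in these data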;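 further: 0% = plate median of compound wells and 100% = S159A mutant with DMSO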
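Doses – 8.92 µM, single dose · Material – wild-type mouse ABHD4 protein · Replication – single well per compound (singlicate) · Measure – percent inhibition of probe binding, normalized to plate controls · Schedule – 45 min compound pre-incubation plus 60 min probe step, 25 °C · Detection – fluorescence polarization with parallel and perpendicular emission, 525/598 nm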
rCAG bind conf = r(CAG) RNA repeat binding, confirmation | actives 70% (n = 4,300) | inhibition, % at 3 µM | shares compounds with rCAG RNA binder | TO-PRO-1 dye displacement fluorescence;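 active means inhibition above a per-plate cutoff, the mean inhibition of sample wells plus 3 SD, cut at about 35% in these data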;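 further: loss of TO-PRO-1 fluorescence as compound displaces dye from 1x1 AA loop RNA; 0% = DMSO only wells and 100% = 100 µM mitoxantrone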
DNA CAG counter = disrupts DNA CAG TO-PRO-1 complex, flagging rCAG hits; inhibition, % at 3 µM; d(CAG) DNA oligo TO-PRO-1 dye displacement, fluorescence; shares compounds with rCAG RNA binder; AID 652068; actives 94% (n = 4,300);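 active means inhibition above its plate's cutoff, the mean test-well inhibition plus 3 SD, cut at about 4.8% in these data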;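 further: 0% = DNA dye mix with DMSO and 100% = 100 µM mitoxantrone; hits displace the dye from DNA and so lower well fluorescence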
DNA CAG DR = DNA CAG dye complex inhibition, dose response counter-screen; shares compounds with rCAG RNA binder; DNA CAG/GTC duplex TO-PRO-1 dye displacement fluorescence; IC50, µM; actives 20% (n = 250); in the data active means IC50 below about 10 µM
* = called active by the depositor; i = inactive; x = not tested or not shown.

SMILES | SIAE primary | rCAG RNA binder | HTRA1 inh | TCR CD3 inh | PRMT1 FP inh | ABHD4 inh | rCAG bind conf | DNA CAG counter | others
CCc1ccc(OCC(=O)Nc2ccc(S(=O)(=O)Nc3cc(C)on3)cc2)c(Br)c1 | -10.1 | 78.4* | -27.4 | -0.9 | 12.6 | -30.6 | 74.4* | 28.0* | DNA CAG DR=i
Cc1c(/C=C2\SC(=Nc3cccc(C(=O)O)c3)NC2=O)c2ccccc2n1C | -0.4 | 44.6* | 2.8 | -3.6 | 3.0 | 16.6 | 39.6* | 14.7*
Cc1cc(C)cc(-n2cccc2/C=C2/C(=N)N3C(=NC2=O)SN=C3S(C)(=O)=O)c1 | -58.2 | 88.9* | -82.2 | -5.3 | 3.4 | -83.7 | 87.6* | 61.4*
COC(=O)c1cc(C(C)c2ccccc2O)n2ccccc12 (stereo unspecified) | -6.0 | 2.4 | x | x | -4.8 | -21.1 | x | x
COc1ccccc1NS(=O)(=O)c1cc([N+](=O)[O-])ccc1N/N=C/c1c[nH]c2ccccc12 | 6.2 | 74.4* | 10.4 | -6.3 | -1.7 | 9.3 | 71.2* | 35.6*
CC(C)CSc1ncccc1-c1nc2ccccc2[nH]1 | -3.4 | 1.3 | x | x | 5.9 | 2.5 | x | x
COc1ccc(/C=N/Nc2ccccc2C(=O)O)cc1Cn1cc([N+](=O)[O-])cn1 | 6.2 | 49.5* | -0.9 | 2.5 | 5.6 | 13.0 | 39.6* | 13.0*
O=C1CCC[C@H]2C[C@H](NCc3ccc(Cl)c(Cl)c3)CC[C@]23CCCN13 | 3.0 | x | x | x | -1.6 | 6.7 | x | x
COc1cc(/C=C2\SC(=S)N(Nc3ncc(C(F)(F)F)cc3Cl)C2=O)ccc1O | -162.5 | 52.6* | -235.4 | -114.8 | 12.1 | -263.0 | 62.7* | 32.4*
CCOC(=O)c1c(NS(C)(=O)=O)sc2c1CCC(C)C2 (stereo unspecified) | -8.5 | 48.0* | -4.0 | -1.4 | 20.1 | -19.4 | 18.3 | 8.0*
COc1ccccc1NS(=O)(=O)c1cc([N+](=O)[O-])ccc1N/N=C/c1sc(N2CCOCC2)nc1-c1ccccc1 | 11.6 | 3.7 | 4.2 | -2.4 | -4.8 | 9.7 | x | x
CCN=C1SC(CC(=O)Nc2ccc(C(F)(F)F)cc2)C(=O)N1CC (stereo unspecified) | -6.1 | -4.0 | 0.8 | -0.6 | -0.6 | -2.4 | x | x
COc1ccc(-c2cc(C(=O)NC(Cc3cc4ccccc4[nH]3)C(=O)O)c(C)o2)cc1OC (stereo unspecified) | 4.3 | 49.1* | -3.2 | 5.5 | 17.1 | 3.6 | 49.8* | 15.4*
Cc1ccc(S(=O)(=O)N2C(c3ccc(Cl)c(Cl)c3)CC=C(C(=O)O)C2c2ccc(Cl)cc2)cc1 (stereo unspecified) | -16.5 | 82.3* | x | -8.5 | 4.8 | 5.2 | 83.3* | 52.0*
Cc1cc(C(C)(C)C)cc(S(=O)(=O)Nc2ccc(O)c(C(=O)O)c2)c1C | -3.0 | 56.8* | -7.1 | -3.3 | 0.4 | -16.8 | 23.1 | 5.3*
CC1CCC2(CCC(=O)N2C[C@@H](O)c2ccccc2)CC1 (stereo partly specified) | 5.5 | x | x | x | 3.1 | 3.6 | x | x
Cc1ccc(C)c(NC(=O)c2ccccc2O)c1 | -6.5 | 3.6 | 3.8 | 7.0 | -0.9 | -1.0 | x | x
O=C(Nc1ccc(OC(F)(F)F)cc1)Nc1nc2ncccn2c1-c1ccc(C(F)(F)F)cc1 | 4.8 | 0.7 | x | x | -3.9 | 10.5 | x | x
O=C(O)c1cc(S(=O)(=O)N(Cc2ccccc2)c2ccc(Cl)cc2)ccc1Cl | -8.8 | 54.2* | -13.0 | 5.2 | 2.1 | -10.9 | 43.0* | 9.8*
COc1ccc(NC(=S)NC(NC(=O)c2ccccc2Cl)C(Cl)(Cl)Cl)c([N+](=O)[O-])c1 (stereo unspecified) | -8.5 | 20.9 | -22.5 | -2.3 | 1.1 | 8.8 | x | x
CCOC(=O)[C@@]12CCCC3=C1N(CCC3)C(=O)[C@H]2CC(=O)NCc1ccc(OC)c(OC)c1 | 2.0 | -1.1 | x | x | -4.4 | -4.9 | x | x
Cc1ccc([C@@H]2CC=C(C(=O)O)[C@H](c3ccc(F)cc3)N2S(=O)(=O)c2ccc(C)cc2)cc1 | -5.8 | 54.3* | -18.6 | 5.1 | 2.7 | 5.1 | 61.4* | 24.1*
